The values that follow come from ChEMBL document CHEMBL2057186, “Application of the bicyclo[1.1.1]pentane motif as a nonclassical phenyl ring bioisostere in the design of a potent and orally active γ-secretase inhibitor” (J Med Chem, 2012).

Molecules are shown by their SMILES. Values after ≈ are worked out from the molar mass of the structure shown.

The nature of data set [1]: Apparent permeability from apical to basal side of dog RRCK cells. The class given is ADME, cell-based, Canis lupus familiaris, MDCKII-LE. To be noted: MDCK. In outline: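 Absorptive (A to B) permeability was measured in RRCK cells, a Madin–Darby canine kidney subline isolated for low transporter activity. It estimates intrinsic passive permeability.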
Data set [2] deals with Gamma-secretase. Kind of data set: Inhibition of gamma secretase-mediated amyloid beta42 production in human H4 cells expressing human wild-type APP.
A short description of data set [3]: Kinetic solubility of the solubility of the compound at pH 6.5. The class given is physicochemical. To be noted: buffer, read-out: Kinetic_solubility. In outline: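 Kinetic solubility was measured in aqueous buffer at pH 6.5.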
Data set [4] relates to P-gp. Kind of data set: Efflux ratio of apparent permeability from basal to apical side to apical to basal side of MDCK cells expressing human P-gp. The class given is ADME, cell-based, Canis lupus familiaris. To be noted: dog, MDCK-MDR1. The gist of the method: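 Monolayers were MDCK cells transfected with the human P-glycoprotein (MDR1) gene. Permeability was measured basolateral-to-apical and apical-to-basolateral, and the BA/AB ratio was reported.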

The species entered for data set [5] is Homo sapiens. Kind of data set: Selectivity for human gamma-seretase over notch signalling protein.

Regarding `NC(=O)[C@@H](CCC(F)(F)F)N(CC1(c2ncon2)CC1)S(=O)(=O)c1ccc(Cl)cc1`, in data set [1], the Papp A→B came out at 16.4 ×10⁻⁶ cm/s. In addition, in data set [2], half-maximal inhibition (IC50) required 45.5 nM.
Regarding `C[C@]1(C#N)C[C@@H](CN([C@H](CCC(F)(F)F)C(N)=O)S(=O)(=O)c2ccc(Cl)cc2)C1`, the Papp A→B in data set [1] is 25.7 ×10⁻⁶ cm/s. This molecule also displayed an IC50 in data set [2] of 7.47 nM.
Regarding `N#Cc1ccc(CN([C@H](CCC(F)(F)F)C(N)=O)S(=O)(=O)c2ccc(Cl)cc2)c(F)c1`, the Papp A→B in data set [1] is 18.7 ×10⁻⁶ cm/s. Further, in data set [3], the solubility kinetic came to 6.8 µM (≈ 3.25 µg/mL). Besides, the efflux ratio in data set [4] was found to be 1.71. The molecule further came in with an IC50 in data set [2] of 1.77 nM.
Consider `N#C[C@H]1C[C@@H](CN([C@H](CCC(F)(F)F)C(N)=O)S(=O)(=O)c2ccc(Cl)cc2)C1`, for which the Papp A→B in data set [1] stood at 24.1 ×10⁻⁶ cm/s. In data set [2], this molecule showed an IC50 of 4.77 nM.
Take `N#C[C@H]1C[C@@H]1CN([C@H](CCC(F)(F)F)C(N)=O)S(=O)(=O)c1ccc(Cl)cc1`: the Papp A→B in data set [1] stood at 21.5 ×10⁻⁶ cm/s. For the same molecule, the IC50 in data set [2] came to 6.92 nM.
For `N#CC1(CN([C@H](CCC(F)(F)F)C(N)=O)S(=O)(=O)c2ccc(Cl)cc2)CC1` the same measures were 29.9 ×10⁻⁶ cm/s and 9.6 nM.
On to `C[C@]1(C#N)C[C@H](CN([C@H](CCC(F)(F)F)C(N)=O)S(=O)(=O)c2ccc(Cl)cc2)C1`, for which the Papp A→B in data set [1] worked out at 21.8 ×10⁻⁶ cm/s. This molecule also displayed an IC50 in data set [2] of 58.7 nM.
Take `N#CC12CC(CN([C@H](CCC(F)(F)F)C(N)=O)S(=O)(=O)c3ccc(Cl)cc3)(C1)C2`: the Selectivity Index in data set [5] was 467. Further, the Papp A→B in data set [1] was 30.2 ×10⁻⁶ cm/s. For the same molecule, the solubility kinetic in data set [3] was determined as 272 µM (≈ 122 µg/mL). Also, the efflux ratio in data set [4] is 2.04. Moreover, in data set [2], half-maximal inhibition (IC50) was put at 0.99 nM.
For `N#C[C@H]1C[C@H](CN([C@H](CCC(F)(F)F)C(N)=O)S(=O)(=O)c2ccc(Cl)cc2)C1`, the Papp A→B in data set [1] is 24.9 ×10⁻⁶ cm/s. The IC50 in data set [2] is 16.4 nM.
For `N#C[C@H]1CC[C@H](CN([C@H](CCC(F)(F)F)C(N)=O)S(=O)(=O)c2ccc(Cl)cc2)CC1` (stereo in doubt; 21), in data set [1], the Papp A→B was 15.7 ×10⁻⁶ cm/s. For the same molecule, the IC50 in data set [2] amounted to 2.75 nM.

As usually defined, the Papp A→B is how fast a substance crosses the layer from the apical side. By IC50 is commonly meant the concentration that gives 50% inhibition. Low readings indicate greater potency, high ones weaker potency. By efflux ratio is commonly meant a quotient of directional permeabilities that is used to spot active efflux.
